Assay outcomes: PubChem BioAssay, several laboratories
GC-B act = GC-B (human) receptor activation. HEK293-GC-B cells, CNP EC30, cGMP TR-FRET; 0% at EC30 CNP, 100% saturating CNP. activation, % at 10 µM. P20594. actives 0.11% (n = 370,000);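 active = activation at 10 µM reaching about 35% in either raw or pattern-adjusted values, limit read from the data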
Lipid droplet = hepatic lipid droplet formation modulation; inhibition, % at 6.5 µM; AML12 mouse hepatocytes, oleate lipid droplets, BODIPY imaging; actives 0.4% (n = 240,000); AID 1656;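 active = lipid droplet intensity inhibited by at least 50%, with more than 500 cells counted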
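Assay system: AML12 hepatocytes (mouse) / Also added: 100 µM oleic acid challenge / Times: overnight treatment with compound plus oleate / Detection: high-content imaging of BODIPY-stained droplets and DAPI nuclei / Evaluation: % inhibition of lipid droplet signal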
aDG glyco act = increases alpha dystroglycan glycosylation; AID 624168; activation, % at 10 µM; Pro5-aDG cells, alpha-DG glycosylation AlphaScreen (IIH6); 0% Pro5, 100% B10-LARGE cell signal; actives 0.22% (n = 360,000);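 active = activation of at least 8% versus controls, or a plate z-score of at least 8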;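 note: Pro5 are CHO cells carrying HIG-tagged alpha-DG that lacks glycosylation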
GASC-1 inh = blocks human GASC-1 demethylase activity. Q9H3R0. GST-JMJD2C(1-420) H3K9me3 demethylation, DELFIA europium. inhibition, % at 2.35 µM. actives 0.069% (n = 330,000). AID 2099;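 active = more than half of a compound's replicate wells show inhibition beyond 50%, single wells judged on their own value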;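 note: signal counts dimethyl H3K9 product captured on neutravidin plate; 0% = median of DMSO wells and 100% = 0.3 times that DMSO median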
NPR1 activator = GC-A (human) enzyme activation | P16066 | HEK293 GC-A cells, cGMP TR-FRET, EC30 ANP; 0% at EC30 ANP, 100% saturating ANP | activation, % at 10 µM | actives 0.14% (n = 370,000); in the data active = activation above about 40%
NR3A LBD binder = modulators (binders) of human NR3A ligand-binding domain; NR3A LBD differential scanning fluorimetry, Tm shift; 0% = protein alone, 100% = glycine-bound protein; Tm shift relative to glycine control, % at 25 µM; actives 2.5% (n = 340,000); AID 1259313;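 active = melting temperature shift of at least 10% of the positive control shift, at one fixed dose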
Active calls of the source: *; i = inactive; x = not tested or not shown. A selection: hits, their analogues and other compounds. The true share with any hit is near 3%.

SMILES	GC-B act	Lipid droplet	aDG glyco act	GASC-1 inh	NPR1 activator	NR3A LBD binder
Cc1ccc(Nc2c(-c3cccnc3)nc3ccc(Br)cn23)cc1	44*	21	0	-6	45*	-1
COc1cc(/C=C2\SC(=N)N(c3ccc4c(c3)OCO4)C2=O)cc(OC)c1O	2	-17	0	4	10	11*
COc1ccc(C2C(C(=O)Nc3c(C)cccc3C)CCC(=O)N2c2ccc(OC)cc2)cc1 (stereo not drawn)	0	x	x	x	2	x
COCCCn1c(=O)c2ccccc2n(Cc2ccc(C)cc2)c1=O	19	13	0	1	18	-1
CCCC(=O)N1CCC1(C)C(=O)NS(=O)(=O)c1ccc(C(C)(C)C)cc1 (stereo not drawn)	6	x	0	x	1	x
S=C(NCCSCc1ccc(Cl)cc1)Nc1ccccc1	-1	x	0	5	-1	12*
COc1ccc(N2CCN(C(=O)Cn3ncc4c([nH]c5ccccc54)c3=O)CC2)cc1	2	-9	0	1	6	2
CC(C)C(OC(=O)CN1C(=O)c2ccccc2C1=O)C(=O)NC1CCCCC1 (stereo not drawn)	3	8	0	0	1	0
Cc1ccc(C(=O)CN2C(=O)C(=O)N(Cc3ccccc3)C2=O)cc1	-4	2	0	32	-1	18*
Cc1ccc(C(=O)Nc2ccccc2OC(F)F)cc1	2	-1	3	6	1	13*
COc1ccc(/C=C/C(=O)Nc2ccc(C(N)=O)cc2)cc1OC	-3	15	0	2	0	15*
COC(=O)C1CN(Cc2cn(CCOC(C)=O)nn2)CCS(=O)(=O)N1Cc1ccc(OC)cc1 (stereo not drawn)	9	x	x	x	-2	x
CCOc1ccc(C(=O)NC(=S)Nc2ccc(NC(=O)c3ccco3)cc2)cc1[N+](=O)[O-]	-3	1	0	13	0	41*
Cc1c(N=C2N=C(NC(=O)NC(C)(C)C)c3ccccc32)c(=O)n(-c2ccccc2)n1C	1	-2	0	-39	84*	-2
COc1ccc(/C=N\NC(=O)c2cc3c(ccc4ccccc43)o2)cc1O	-4	4	0	3	14	25*
CCN1CC(c2ccccc2)C(c2ccc(Cl)cc2)=N1 (stereo not drawn)	-6	-1	0	0	-18	12*
O=C(c1cnn2c(C(F)(F)F)cc(-c3ccccc3)nc12)N1CCCc2ccccc21	-7	0	0	76	-5	-1
CCCCNc1ccc2c3c(cccc13)C(=O)N(CCCC)C2=O	8	-8	2	-23	18	11*
Cc1cccc(CN2CCN(C3CN(Cc4cn(Cc5ccc(Cl)cc5)nn4)S(=O)(=O)C3)CC2)c1 (stereo not drawn)	-9	x	0	x	-16	x
Cc1cccc2cc(CN(Cc3ccc(F)cc3)C(=O)N(C)C)c3nnnn3c12	-3	x	0	3	-2	12*
NC(=O)COc1ccc(/C=N\NC(=O)CC(=O)NCCc2ccccc2)cc1	-2	-8	0	0	2	0
COc1ccc(C(=O)Nc2ccc(Nc3ccccc3)cc2)cc1OC	1	10	0	-2	0	-1
O=C(NCC1CCN(Cc2ccc(F)cc2)CC1)Nc1cc(F)ccc1F	1	-3	0	-2	-5	10*
O=C(Nc1ccc(C(=O)O)cc1)/C(=C\C=C\c1ccccc1)NC(=O)c1ccccc1Cl	1	-2	0	3	-2	-29
COc1ccc(CCNc2nc3ccccc3n3cnnc23)cc1OC	14	7	0	-7	8	-2
COC(=O)[C@]12C[C@H](CC(=O)NCCC(C)C)C(=O)N(CCC3=CCCCC3)C1=C[C@H](COCc1ccccc1)O[C@@H]2C	1	x	x	x	-4	x
CSCCC(NS(=O)(=O)c1ccc(Cl)cc1)C(=O)OCC(=O)c1c(C)[nH]c2ccccc12 (stereo not drawn)	-5	4	0	0	-3	17*
O=C(CN1c2ccccc2Sc2ccccc21)NNC(=S)Nc1ccc(Cl)cc1	5	-1	0	-25	3	33*
O=C(Nc1cccc(C(F)(F)F)c1)NC1CCN(S(=O)(=O)c2ccc(F)cc2)CC1	2	-5	2	13	-12	19*
O=C(Oc1ccc(C(=S)N2CCCCC2)cc1)c1ccccc1F	1	-4	0	-15	-2	39*
